Data: ChEMBL document CHEMBL3525991, “Metabolic transformation of antitumor acridinone C-1305 but not C-1311 via selective cellular expression of UGT1A10 increases cytotoxic response: implications for clinical use” (Drug Metab Dispos, 2013)
The source made the active and inactive calls. The rule behind the calls is not given here.

Tests used:
[1] = Cytotoxicity against human KB3 cells assessed as decrease in cell viability after 72 hrs by MTT assay; assay type: functional, cell-based; settings: KB3, 72 h
Procedure, shortened: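 KB-3 (HeLa variant) cells, untransfected, in DMEM with 10% FBS at 37 °C, 5% CO2, seeded 2000/well. Next day, drug added at concentrations up to 10 μM, final 0.1% DMSO; vehicle controls. MTT read at 540 nm after 4 h, following DMSO solubilisation. Triplicate points, relative to vehicle. IC50 is the concentration giving 50% of control absorbance. Repeated independently.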

[2] = Cytotoxicity against human KB3 cells expressing human UGT2B4 assessed as decrease in cell viability after 72 hrs by MTT assay; assay type: functional, cell-based; settings: KB3, 72 h
Procedure, shortened: (§1)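 KB-3 cells electroporated with 5 μg plasmid (UGT1A10-pcDNA3.1, UGT2B4-pIRES or empty pcDNA3.1), cotransfected with GFP (140 V, 250 μF). Used 24 h later at 2000/well. Next day, drug up to 10 μM in 0.1% DMSO for 72 h. MTT read at 540 nm after 4 h. Triplicates, relative to vehicle. IC50 is 50% of control absorbance.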

[3] = Cell cycle arrest in human KB3 cells overexpressing human UGT1A10 assessed as distribution at subG1 DNA content at 3 uM after 24 hrs by propidium iodide staining-based FACS flow cytometric analysis (reference value: 3.4%); assay type: functional; settings: in the assay text read “72 hrs” for “24 hrs”
Procedure, shortened: (§2)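 KB-3 cells were electroporated with a UGT1A10 expression plasmid (140 V, 250 μF), co-transfected with GFP, and used 24 h later. At 80% confluence they received 8 μM or 3 μM compound, or 0.1% DMSO, for 24–72 h. Cells were fixed in ice-cold 70% ethanol, stained with PI/RNase for 30 min in the dark, and analysed by flow cytometry for DNA content; at least two experiments.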

[4] = biological target: T1, UDP-glucuronosyltransferase 2B4 (Homo sapiens, UniProt P06133); assay: Drug metabolism in human KB3 cells overexpressing human UGT2B4 assessed as enzyme-mediated metabolites formation at 30 uM for 24 to 72 hrs by HPLC analysis; assay type: ADME, cell-based; settings: kb3, 30 µM
T1 sequence (P06133 whole entry): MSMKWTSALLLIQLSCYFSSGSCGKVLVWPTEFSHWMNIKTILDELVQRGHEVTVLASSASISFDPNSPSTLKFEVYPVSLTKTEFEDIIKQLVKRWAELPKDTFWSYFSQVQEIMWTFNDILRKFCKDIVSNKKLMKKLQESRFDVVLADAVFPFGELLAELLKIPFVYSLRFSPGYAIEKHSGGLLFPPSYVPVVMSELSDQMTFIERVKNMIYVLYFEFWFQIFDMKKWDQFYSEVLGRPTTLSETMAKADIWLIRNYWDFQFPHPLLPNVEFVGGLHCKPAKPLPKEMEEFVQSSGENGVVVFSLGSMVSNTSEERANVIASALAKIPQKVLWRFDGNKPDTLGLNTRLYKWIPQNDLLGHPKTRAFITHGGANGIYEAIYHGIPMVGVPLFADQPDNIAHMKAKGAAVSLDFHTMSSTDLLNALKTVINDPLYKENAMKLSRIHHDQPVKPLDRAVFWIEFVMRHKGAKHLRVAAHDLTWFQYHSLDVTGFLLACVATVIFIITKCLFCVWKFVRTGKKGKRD
Procedure, shortened: (§3)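 Untransfected KB-3, or cells electroporated 24 h earlier with UGT1A10 or UGT2B4 plasmid, grown to 80% confluence and treated with 30 μM drug for 24, 48 or 72 h. Cells plus medium collected, washed, sonicated in ice-cold 60% methanol. Reverse-phase HPLC at 1 ml/min in 50 mM ammonium formate pH 3.2, with a 15–80% methanol gradient over 25 min, then to 100%. Positive-ion ESI-MS.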

[5] = Cell cycle arrest in human KB3 cells assessed as distribution at subG1 DNA content at 3 uM after 72 hrs by propidium iodide staining-based FACS flow cytometric analysis (reference value: 3.4%)
[6] = Cytotoxicity against human KB3 cells expressing pcDNA3.1 assessed as decrease in cell viability after 72 hrs by MTT assay; assay type: functional, cell-based; settings: KB3, 72 h; procedure, shortened: as §1
[7] = biological target: T2, UDP-glucuronosyltransferase 1A10 (Homo sapiens, UniProt Q9HAW8); assay: Drug metabolism in human KB3 cells overexpressing human UGT1A10 assessed as enzyme-mediated metabolites formation at 30 uM for 24 to 72 hrs by HPLC analysis and electrospray ionization-mass spectrometry; assay type: ADME, cell-based; settings: kb3, 30 µM; procedure, shortened: as §3
T2 sequence (Q9HAW8 whole entry): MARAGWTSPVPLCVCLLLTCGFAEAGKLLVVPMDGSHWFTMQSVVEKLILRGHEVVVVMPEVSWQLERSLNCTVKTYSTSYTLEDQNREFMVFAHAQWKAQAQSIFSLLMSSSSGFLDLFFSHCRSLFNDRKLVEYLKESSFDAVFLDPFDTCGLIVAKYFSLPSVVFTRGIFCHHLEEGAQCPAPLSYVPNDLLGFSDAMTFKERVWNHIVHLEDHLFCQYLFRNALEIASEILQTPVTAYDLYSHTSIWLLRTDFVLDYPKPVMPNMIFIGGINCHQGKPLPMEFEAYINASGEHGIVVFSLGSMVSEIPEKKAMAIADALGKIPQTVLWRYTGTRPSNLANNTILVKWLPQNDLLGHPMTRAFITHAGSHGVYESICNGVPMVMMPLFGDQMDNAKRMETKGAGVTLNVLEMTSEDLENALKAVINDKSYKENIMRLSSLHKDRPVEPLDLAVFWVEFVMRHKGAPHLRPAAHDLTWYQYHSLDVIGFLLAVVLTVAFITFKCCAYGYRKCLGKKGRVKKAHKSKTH

[8] = Cell cycle arrest in human KB3 cells overexpressing human UGT1A10 assessed as accumulation of cells with 4N DNA content at 3 uM after 24 to 72 hrs by propidium iodide staining-based FACS flow cytometric analysis; assay type: functional; procedure, shortened: as §2
[9] = Cytotoxicity against human KB3 cells expressing human UGT1A10 assessed as decrease in cell viability after 72 hrs by MTT assay; assay type: functional, cell-based; settings: KB3, 72 h; procedure, shortened: as §1
[10] = Cell cycle arrest in human KB3 cells assessed as distribution at S phase at 3 uM after 24 hrs by propidium iodide staining-based FACS flow cytometric analysis; assay type: functional
[11] = biological target: T2, UDP-glucuronosyltransferase 1A10; assay: Drug metabolism in human KB3 cells overexpressing human UGT1A10 assessed as enzyme-mediated metabolites formation at 30 uM for 24 to 72 hrs by HPLC analysis; assay type: ADME, cell-based; settings: kb3, 30 µM; procedure, shortened: as §3
[12] = Cell cycle arrest in human KB3 cells assessed as distribution at M phase at 3 uM after 24 hrs by propidium iodide staining-based FACS flow cytometric analysis; assay type: functional
[13] = Drug metabolism in human KB3 cells assessed as retention time at 30 uM for 24 to 72 hrs by HPLC analysis; assay type: ADME, cell-based; settings: kb3, 30 µM; procedure, shortened: as §3
[14] = Cell cycle arrest in human KB3 cells assessed as distribution at G2 phase at 3 uM after 24 hrs by propidium iodide staining-based FACS flow cytometric analysis; assay type: functional
[15] = Cell cycle arrest in human KB3 cells assessed as distribution at S phase at 8 uM after 24 hrs by propidium iodide staining-based FACS flow cytometric analysis; assay type: functional
[16] = Cell cycle arrest in human KB3 cells assessed as distribution at M phase at 8 uM after 48 to 72 hrs by propidium iodide staining-based FACS flow cytometric analysis; assay type: functional
[17] = Cell cycle arrest in human KB3 cells assessed as reduction of cells at G1 phase at 8 uM after 24 hrs by propidium iodide staining-based FACS flow cytometric analysis; assay type: functional
[18] = Cell cycle arrest in human KB3 cells assessed as distribution at subG1 DNA content at 8 uM after 72 hrs by propidium iodide staining-based FACS flow cytometric analysis (reference value: 3.4%); assay type: functional
[19] = Cell cycle arrest in human KB3 cells overexpressing human UGT1A10 assessed as accumulation of cells with 4N DNA content at 8 uM after 24 to 72 hrs by propidium iodide staining-based FACS flow cytometric analysis; assay type: functional; procedure, shortened: as §2
[20] = Cell cycle arrest in human KB3 cells assessed as distribution at G2 phase at 8 uM after 48 to 72 hrs by propidium iodide staining-based FACS flow cytometric analysis; assay type: functional
[21] = Cell cycle arrest in human KB3 cells assessed as distribution at G2/M phase at 8 uM after 24 hrs by propidium iodide staining-based FACS flow cytometric analysis; assay type: functional
[22] = Cell cycle arrest in human KB3 cells overexpressing human UGT1A10 assessed as distribution at subG1 DNA content at 8 uM after 24 hrs by propidium iodide staining-based FACS flow cytometric analysis (reference value: 3.4%); assay type: functional; settings: in the assay text read “72 hrs” for “24 hrs”; procedure, shortened: as §2

Row | SMILES | IC50 [1] [µM] | IC50 [2] [µM] | Drug metabolism [4] | IC50 [6] [µM] | Drug metabolism [7] | IC50 [9] [µM] | Drug metabolism [11] | Retention_time [13] [min] | other results
1 | CCN(CC)CCNc1ccc2ncn3c4ccc(O)cc4c(=O)c1c23.Cl | 0.106 | 0.113 | metabolite_not_detected | 0.102 | metabolite_detected | 0.131 | metabolite_detected | 15 | Activity [3]: 22.4%; Activity [5]: 16.9%; Activity [8]: Active; Activity [10]: Active; Activity [12]: Active; Activity [14]: Active
2 | CN(C)CCCNc1ccc2nnn3c4ccc(O)cc4c(=O)c1c23.Cl | 0.263 | 0.261 | metabolite_not_detected | 0.26 | metabolite_detected | 0.18 | metabolite_detected | 18 | Activity [15]: Active; Activity [16]: Active; Activity [17]: Active; Activity [18]: 18.7%; Activity [19]: Active; Activity [20]: Active; Activity [21]: Active; Activity [22]: 37.2%
